Experiment [1] deals with Escherichia coli. Kind of experiment: Inhibition of Escherichia coli PBP3 assessed as residual activity at 1 mM preincubated for 1 hr followed by substrate addition measured after 30 mins by fluorescence anisotropy assay relative to control. The method, boiled down:
(§1)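 Purified PBP (60 nM) preincubated with compound for 1 h at 30 °C in 100 mM sodium phosphate pH 7 with 0.01% Triton. BOCILLIN FL (30 nM) was then added, and fluorescence anisotropy was read after 30 min. Residual activity is the percentage of the uninhibited control. Run in triplicate.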
(Fluorescence polarisation rises when a labelled molecule tumbles more slowly, as on binding a larger partner.)

Experiment [2] relates to Haemophilus influenzae. As to the kind of experiment: Antimicrobial activity against Haemophilus influenzae ATCC 49766 assessed as bacterial growth inhibition incubated for 18 hrs by CLSI protocol based broth microdilution method. The class given is functional. On the technique in general: Dilution methods test growth across graded concentrations, often in twofold steps.

Experiment [3] has as its system Acinetobacter baumannii. Kind of experiment: Inhibition of Acinetobacter baumannii PBP3 assessed as residual activity at 1 mM preincubated for 1 hr followed by substrate addition measured after 30 mins by fluorescence anisotropy assay relative to control. Summed up: as §1
Experiment [4] concerns Acinetobacter baumannii. As to the kind of experiment: Antimicrobial activity against Acinetobacter baumannii ATCC 19606 assessed as bacterial growth inhibition incubated for 18 hrs by CLSI protocol based broth microdilution method. It counts as functional. The following applies: ATCC 19606 = CIP 70.34 = JCM 6841.
The subject of experiment [5] is Pseudomonas aeruginosa. Kind of experiment: Synergistic antimicrobial activity against Pseudomonas aeruginosa PAO1 assessed as bacterial growth inhibition in presence of piperacillin incubated for 18 hrs by checkerboard titration method. The class given is functional, organism-based.
Experiment [6] relates to Escherichia coli. As to the kind of experiment: Antimicrobial activity against Escherichia coli […] assessed as bacterial growth inhibition incubated for 18 hrs by CLSI protocol based broth microdilution method. The class given is functional.
Experiment [7] deals with Escherichia coli. Kind of experiment: Synergistic antimicrobial activity against Escherichia coli […] assessed as bacterial growth inhibition in presence of piperacillin incubated for 18 hrs by checkerboard titration method. The class given is functional, organism-based.
For experiment [8], the system named is Pseudomonas aeruginosa. As to the kind of experiment: Antimicrobial activity against permeabilized Pseudomonas aeruginosa assessed as bacterial growth inhibition incubated for 18 hrs by CLSI protocol based broth microdilution method. To be noted: dose 150 µM. The class given is functional.
In experiment [9] the test system is Pseudomonas aeruginosa. Kind of experiment: Antimicrobial activity against Pseudomonas aeruginosa PAO1 assessed as bacterial growth inhibition incubated for 18 hrs by CLSI protocol based broth microdilution method. The class given is functional.
The subject of experiment [10] is Haemophilus influenzae. Kind of experiment: Inhibition of Haemophilus influenzae PBP3 assessed as residual activity at 1 mM preincubated for 1 hr followed by substrate addition measured after 30 mins by fluorescence anisotropy assay relative to control. Summed up:
as §1

The subject of experiment [11] is Neisseria gonorrhoeae. Kind of experiment: Inhibition of Neisseria gonorrhoeae PBP2 assessed as residual activity at 1 mM preincubated for 1 hr followed by substrate addition measured after 30 mins by fluorescence anisotropy assay relative to control. The method, boiled down: as §1
The subject of experiment [12] is Pseudomonas aeruginosa. Kind of experiment: Reversible inhibition of Pseudomonas aeruginosa PBP3 using nitrocefin as substrate assessed as increase in irreversibly bound ceftazidime IC50 by two-fold dilution assay. The following applies: dose 150.0 µM.
Experiment [13] deals with Pseudomonas aeruginosa. As to the kind of experiment: Inhibition of Pseudomonas aeruginosa PBP3 at 1 mM using bocillin FL as a fluorogenic substrate preincubated for 0 to 60 mins followed by substrate addition measured after 30 mins by fluorescence anisotropy assay. To be noted: time 0-60 min. Summed up:
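PaPBP3 preincubated with compound for 0, 30 or 60 min before BOCILLIN FL was added to start the reaction. Otherwise the standard FA competition format: 60 nM protein, 30 nM BOCILLIN FL, pH 7 sodium phosphate with 0.01% Triton, 30 °C.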

The subject of experiment [14] is Neisseria gonorrhoeae. As to the kind of experiment: Antimicrobial activity against Neisseria gonorrhoeae ATCC 49226 assessed as bacterial growth inhibition incubated for 18 hrs by CLSI protocol based broth microdilution method. It counts as functional.
The subject of experiment [15] is Pseudomonas aeruginosa. As to the kind of experiment: Inhibition of Pseudomonas aeruginosa PBP3 using bocillin FL as a fluorogenic substrate assessed as residual activity at 1 mM preincubated for 1 hr followed by substrate addition measured after 30 mins by fluorescence anisotropy assay relative to control. Summed up: as §1
Experiment [16] deals with Pseudomonas aeruginosa. Kind of experiment: Inhibition of Pseudomonas aeruginosa PBP3 using bocillin FL as a fluorogenic substrate assessed as residual activity at 100 uM preincubated for 1 hr followed by substrate addition measured after 30 mins by fluorescence anisotropy assay relative to control. Summed up: as §1
The subject of experiment [17] is Pseudomonas aeruginosa. Kind of experiment: Inhibition of Pseudomonas aeruginosa PBP3 using (2-((benzoyl-D-alanyl)thio)acetic acid) as a substrate assessed as residual activity by measuring substrate turnover at 100 uM incubated for 1 hr followed by substrate addition by absorbance based assay relative to control. Summed up: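 PaPBP3 (400 nM; 200 nM final) incubated with compound for 1 h at 30 °C in 100 mM sodium phosphate pH 7 with 0.01% Triton. S2d and DTNB (1 mM each, final) were then added, and A412 was followed at 30 °C. Initial rates were corrected for non-enzymatic hydrolysis, measured with 1 mM aztreonam. Residual activity is the percentage of the untreated control. Three technical replicates, standard error.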

Here are results for nine compounds from ChEMBL document CHEMBL5055635, “High-Throughput Crystallography Reveals Boron-Containing Inhibitors of a Penicillin-Binding Protein with Di- and Tricovalent Binding Modes” (J Med Chem, 2021).

Each structure is given as a SMILES string. Calls of active or inactive are those of the source. No cut-off for these calls is given here. Some results are limits rather than exact numbers.

As for `NC(=O)[C@H](NC(=O)c1ccc2c(c1)B(O)OC2CC(=O)O)c1ccccc1` (stereo partly specified), the Activity in experiment [1] was over 90%; in [3] it was 73%; in [10], 32%; in experiment [11], over 90%. For the same compound, the MIC in [2], in [4], in [6], in experiment [8], in experiment [9] and in experiment [14] was over 64 µg/mL in each case. The outcome in experiment [5] and in [7] was inactive. Moreover, the inhibition result in experiment [12] and in experiment [13] was “inactive” each time.
On to `O=C(O)C[C@@H]1OB(O)c2ccc(OCc3ccccc3)cc21`, for which the Activity in experiment [15] is 20%.
As to `O=C1CN(C(=O)CNC(=O)c2ccc3c(c2)B(O)OC3)CCN1`, the Activity in [15] was over 90%.
Same read-out and setting: with `OB(O)c1cccc(-c2nnn[nH]2)c1` the figure was 82%.
In the case of `CN1CCN(C(=O)[C@@H](Cc2ccccc2)NC(=O)c2ccc3c(c2)B(O)OC3)CC1=O`, in experiment [15], the Activity is over 90%.
Turning to `COC(=O)[C@H](NC(=O)c1ccc2c(c1)B(O)OC2)c1ccccc1`, the MIC in experiment [6], in experiment [8] and in experiment [9] was over 64 µg/mL in each case. Moreover, the Activity in experiment [16] and in experiment [17] was over 90% in each case.
For `CN1CCN(C(=O)CNC(=O)c2ccc3c(c2)B(O)OC3)CC1=O`, the Activity in experiment [15] was over 90%.
`O=C(c1ccc2c(c1)B(O)OC2)N(Cc1ccccc1)Cc1ccccc1`: the MIC in [6], in [8] and in [9] was over 64 µg/mL throughout. In addition, the Activity in [16] is 87%.
As to `CN1CCN(C(=O)CNC(=O)c2ccc3c(c2)B(O)OC3CC(=O)O)CC1=O` (stereo unspecified), the MIC in [6], in experiment [8] and in experiment [9] was over 64 µg/mL in each case.
